# Active and inactive are the calls of the source. The rule behind the calls is not given here.
# What was measured:
# [1] = target: T1, Muscarinic acetylcholine receptor M4 (Homo sapiens, UniProt P08173); assay: Activity at human M4 receptor assessed as inhibition of forskolin-stimulated cAMP accumulation; format: functional
# T1 sequence (P08173 whole entry): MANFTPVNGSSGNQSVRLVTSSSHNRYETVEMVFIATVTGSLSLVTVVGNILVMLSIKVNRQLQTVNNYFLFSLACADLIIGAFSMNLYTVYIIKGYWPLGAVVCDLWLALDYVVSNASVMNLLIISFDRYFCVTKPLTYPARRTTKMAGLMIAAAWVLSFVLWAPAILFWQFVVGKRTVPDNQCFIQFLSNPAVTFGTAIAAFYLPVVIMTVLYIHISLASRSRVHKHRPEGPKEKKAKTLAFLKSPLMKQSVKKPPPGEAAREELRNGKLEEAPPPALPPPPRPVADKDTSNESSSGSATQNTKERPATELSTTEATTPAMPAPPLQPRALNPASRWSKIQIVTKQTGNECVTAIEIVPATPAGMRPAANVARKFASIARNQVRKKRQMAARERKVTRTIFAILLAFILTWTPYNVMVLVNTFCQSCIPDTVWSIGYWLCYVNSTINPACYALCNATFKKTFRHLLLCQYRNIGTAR
# [2] = target: T2, Muscarinic acetylcholine receptor M2 (Homo sapiens, UniProt P08172); assay: Inhibition of [3H](R)-QNB binding to human M2 receptor expressed in A9 L cells; format: cell-based, A9L
# T2 sequence (P08172 whole entry): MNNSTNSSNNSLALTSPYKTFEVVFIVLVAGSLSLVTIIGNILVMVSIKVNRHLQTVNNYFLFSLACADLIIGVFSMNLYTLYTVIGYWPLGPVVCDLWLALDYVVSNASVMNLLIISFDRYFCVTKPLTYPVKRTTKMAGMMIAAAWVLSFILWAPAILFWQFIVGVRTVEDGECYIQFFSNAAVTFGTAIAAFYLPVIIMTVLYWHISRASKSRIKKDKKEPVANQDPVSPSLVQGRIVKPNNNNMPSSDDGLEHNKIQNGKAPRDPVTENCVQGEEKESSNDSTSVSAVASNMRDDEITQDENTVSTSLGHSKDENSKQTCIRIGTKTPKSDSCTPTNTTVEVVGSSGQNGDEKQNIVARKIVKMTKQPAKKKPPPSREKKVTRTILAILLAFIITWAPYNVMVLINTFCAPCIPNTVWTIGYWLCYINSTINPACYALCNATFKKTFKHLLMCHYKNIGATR
# Procedure, shortened: (§1)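 Membranes from A9 L cells expressing the receptor; 0.1 nM [3H]-(R)-QNB with 14 concentrations of test ligand (0.01 nM to 3 mM) in 25 mM sodium phosphate pH 7.4, 5 mM MgCl2, 2 h room temperature; nonspecific binding with 1000-fold excess unlabeled (R)-QNB.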
# [3] = target: T3, Muscarinic acetylcholine receptor M5 (Homo sapiens, UniProt P08912); assay: Inhibition of [3H](R)-QNB binding to human M5 receptor expressed in A9 L cells; format: cell-based, A9L; procedure, shortened: as §1
# T3 sequence (P08912 whole entry): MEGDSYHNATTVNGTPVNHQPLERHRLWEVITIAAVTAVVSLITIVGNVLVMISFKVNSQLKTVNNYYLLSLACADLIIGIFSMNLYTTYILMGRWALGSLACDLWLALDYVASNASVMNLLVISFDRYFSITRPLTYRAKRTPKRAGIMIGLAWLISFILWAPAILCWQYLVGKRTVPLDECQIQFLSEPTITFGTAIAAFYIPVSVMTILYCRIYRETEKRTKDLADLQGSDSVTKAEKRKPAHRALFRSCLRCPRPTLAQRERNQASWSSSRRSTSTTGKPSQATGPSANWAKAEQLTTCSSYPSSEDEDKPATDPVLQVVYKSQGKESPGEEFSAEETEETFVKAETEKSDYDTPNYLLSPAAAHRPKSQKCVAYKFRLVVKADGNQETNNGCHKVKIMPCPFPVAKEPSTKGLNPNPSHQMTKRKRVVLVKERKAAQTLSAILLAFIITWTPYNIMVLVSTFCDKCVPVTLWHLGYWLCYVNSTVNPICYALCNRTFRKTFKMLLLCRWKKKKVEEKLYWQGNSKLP
# [4] = target: T4, Muscarinic acetylcholine receptor M5 (Homo sapiens) (UniProt P08912); assay: Agonist activity at human M5 receptor expressed in A9 L cells assessed as stimulation of phosphoinositide hydrolysis relative to carbachol; format: functional, cell-based; conditions: L929
# T4 sequence (whole entry): T3 sequence (P08912 whole entry)
# Procedure, shortened: (§2)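 A9 L cells stably expressing the receptor, seeded 24 h, labelled overnight with 10 µCi/mL [3H]inositol in inositol-free DMEM; ligands in HBSS with 10 mM LiCl, 20 mM HEPES, 37 °C, 1 h; formic acid extraction, inositol phosphates counted by SPA beads.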
# [5] = target: T1, Muscarinic acetylcholine receptor M4; assay: Inhibition of [3H](R)-QNB binding to human M4 receptor expressed in A9 L cells; format: cell-based, A9L; procedure, shortened: as §1
# [6] = target: T5, Muscarinic acetylcholine receptor M2 (Homo sapiens) (UniProt P08172); assay: Activity at human M2 receptor assessed as inhibition of forskolin-stimulated cAMP accumulation relative to carbachol; format: functional
# T5 sequence (whole entry): T2 sequence (P08172 whole entry)
# [7] = target: T6, Muscarinic acetylcholine receptor M3 (Homo sapiens, UniProt P20309); assay: Inhibition of [3H](R)-QNB binding to human M3 receptor expressed in A9 L cells; format: cell-based, A9L
# Target sequence in this assay (P20309 whole entry): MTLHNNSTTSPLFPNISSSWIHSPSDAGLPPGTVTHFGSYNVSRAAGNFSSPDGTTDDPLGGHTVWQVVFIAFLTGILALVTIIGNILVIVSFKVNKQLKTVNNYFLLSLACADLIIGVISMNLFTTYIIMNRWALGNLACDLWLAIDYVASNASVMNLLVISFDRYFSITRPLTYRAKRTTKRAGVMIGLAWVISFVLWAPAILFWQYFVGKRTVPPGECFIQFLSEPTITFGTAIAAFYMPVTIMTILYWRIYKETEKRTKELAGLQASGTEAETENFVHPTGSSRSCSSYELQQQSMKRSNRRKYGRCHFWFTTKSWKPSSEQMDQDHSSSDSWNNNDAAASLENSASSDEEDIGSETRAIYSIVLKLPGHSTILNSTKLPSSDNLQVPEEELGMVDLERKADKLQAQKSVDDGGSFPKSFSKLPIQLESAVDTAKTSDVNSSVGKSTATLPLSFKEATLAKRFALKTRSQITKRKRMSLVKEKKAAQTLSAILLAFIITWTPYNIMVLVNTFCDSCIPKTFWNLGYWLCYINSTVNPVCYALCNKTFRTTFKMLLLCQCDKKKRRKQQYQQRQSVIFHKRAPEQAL
# [8] = target: T7, Muscarinic acetylcholine receptor M4 (Homo sapiens) (UniProt P08173); assay: Activity at human M4 receptor assessed as inhibition of forskolin-stimulated cAMP accumulation relative to carbachol; format: functional
# T7 sequence (whole entry): T1 sequence (P08173 whole entry)
# [9] = target: T8, Muscarinic acetylcholine receptor M1 (Homo sapiens) (UniProt P11229); assay: Agonist activity at human M1 receptor expressed in A9 L cells assessed as stimulation of phosphoinositide hydrolysis relative to carbachol; format: functional, cell-based; conditions: L929; procedure, shortened: as §2
# T8 sequence (whole entry): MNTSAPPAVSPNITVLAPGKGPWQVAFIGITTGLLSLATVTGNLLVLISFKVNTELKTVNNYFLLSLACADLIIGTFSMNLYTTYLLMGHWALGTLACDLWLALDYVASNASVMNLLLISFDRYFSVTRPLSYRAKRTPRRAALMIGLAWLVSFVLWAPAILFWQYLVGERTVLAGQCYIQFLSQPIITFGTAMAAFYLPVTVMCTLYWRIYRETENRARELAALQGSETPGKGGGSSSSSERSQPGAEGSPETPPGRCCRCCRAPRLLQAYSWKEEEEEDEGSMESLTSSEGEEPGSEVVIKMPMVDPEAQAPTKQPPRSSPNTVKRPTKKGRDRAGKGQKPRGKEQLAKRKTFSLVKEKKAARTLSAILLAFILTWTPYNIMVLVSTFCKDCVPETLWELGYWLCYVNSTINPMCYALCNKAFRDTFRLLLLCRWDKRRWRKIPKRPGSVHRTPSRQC
# [10] = target: T6, Muscarinic acetylcholine receptor M3; assay: Agonist activity at human M3 receptor expressed in A9 L cells assessed as stimulation of phosphoinositide hydrolysis relative to carbachol; format: functional, cell-based; conditions: L929; procedure, shortened: as §2
# Target sequence in this assay (P20309 whole entry, looked up): as the sequence (P20309 whole entry) above
# [11] = target: T9, Muscarinic acetylcholine receptor M1 (Homo sapiens, UniProt P11229); assay: Agonist activity at human M1 receptor expressed in A9 L cells assessed as stimulation of phosphoinositide hydrolysis; format: functional, cell-based, L929
# T9 sequence (P11229 whole entry): T8 sequence (whole entry)
# [12] = target: T9, Muscarinic acetylcholine receptor M1; assay: Inhibition of [3H](R)-QNB binding to human M1 receptor expressed in A9 L cells; format: cell-based, A9L
# [13] = target: T2, Muscarinic acetylcholine receptor M2; assay: Activity at human M2 receptor assessed as inhibition of forskolin-stimulated cAMP accumulation; format: functional
# [14] = target: T4, Muscarinic acetylcholine receptor M5 (Homo sapiens); assay: Agonist activity at human M5 receptor expressed in A9 L cells assessed as stimulation of phosphoinositide hydrolysis at 100 uM relative to carbachol; format: functional, cell-based; conditions: L929
# [15] = tested on: Rattus norvegicus; assay: Antipsychotic activity in Sprague-Dawley rat assessed as ability to reverse apomorphine effect on prepulse inhibition of the startle response at 1 mg/kg, sc; format: functional, organism-based; set-up: dose 1 mg/kg
# Procedure, shortened: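 Male Sprague-Dawley rats, 250-300 g, habituated a day before. Drug in water or saline sc (1 mL/kg) 25 min, apomorphine 1.0 mg/kg 5 min pre-test; muscarinic agonists 0.1-3 mg/kg. Session of 15 each pulse-alone (120 dB, 100 ms) and pulse preceded 200 ms by 20 ms prepulse 12 dB above 70 dB background; 12 rats/group; %PPI calculated.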
# [16] = target: T7, Muscarinic acetylcholine receptor M4 (Homo sapiens); assay: Activity at human M4 receptor assessed as inhibition of forskolin-stimulated cAMP accumulation at 1 mM relative to carbachol; format: functional
# [17] = target: T5, Muscarinic acetylcholine receptor M2 (Homo sapiens); assay: Activity at human M2 receptor assessed as inhibition of forskolin-stimulated cAMP accumulation at 1 mM relative to carbachol; format: functional
# [18] = target: T6, Muscarinic acetylcholine receptor M3; assay: Antagonist activity at human M3 receptor assessed as inhibition of carbachol […]; conditions: read-out: pA2 (converted)
# Target sequence in this assay (P20309 whole entry): as the sequence (P20309 whole entry) above
SMILES,IC50 [1] [nM],Ki [2] [nM],Ki [3] [nM],Activity [4],Ki [5] [nM],Imax [6],Ki [7] [nM],Imax [8] [%],Smax [9] [%],Activity [10],EC50 [11] [nM],Ki [12] [nM],IC50 [13] [nM],Smax [14] [%],Activity [15],Smax [4] [%],Imax [16] [%],Imax [17] [%],Kb [18] [nM]
COc1nsc(OCCCOCCCOCCCOc2nsnc2C2=CCCN(C)C2)n1,6310,63.1,251,inactive,158,inactive,200,130,27,inactive,501,63.1,,,,,,,
COc1nsnc1OCCOCCOCCOc1nsnc1C1=CCCN(C)C1,7940,39.8,631,,79.4,110%,251,100,13,inactive,794,316,3160,1.3,,,,,
Clc1ccc2c(c1)N=C(N1CCNCC1)c1ccccc1N2,,,,,,,,,,,,,,,inactive,,,,
COc1nsnc1OCCOCCOc1nsnc1C1=CCCN(C)C1,7940,39.8,251,,63.1,77%,50.1,47,11,inactive,1000,794,79.4,0.83,,,,,
CN1CCC=C(c2nsnc2OCCOCCOCCOCCO)C1,25100,316,3980,,794,86%,316,110,7.9,inactive,794,1000,7.94,,,7.4,,,
COc1nsnc1OCCCOCCCOCCCOc1nsnc1C1=CCCN(C)C1,,158,100,,158,,200,,21,inactive,3160,100,,,,0.6,260,130,
CN1CCN(C2=Nc3cc(Cl)ccc3Nc3ccccc32)CC1,,,,,,,,,,,,,,,Active,,,,
O=C(CCCN1CCC(O)(c2ccc(Cl)cc2)CC1)c1ccc(F)cc1,,,,,,,,,,,,,,,Active,,,,
COc1nsnc1OCCOCCOCCOCCOCCOc1nsnc1C1=CCCN(C)C1,398,2.51,100,,12.6,98%,1580,37,28,inactive,251,398,398,0.95,,,,,63.1
